ChEMBL document CHEMBL4406794, “N-(7-Cyano-6-(4-fluoro-3-(2-(3-(trifluoromethyl)phenyl)acetamido)phenoxy)benzo[d]thiazol-2-yl)cyclopropanecarboxamide (TAK-632) Analogues as Novel Necroptosis Inhibitors by Targeting Receptor-Interacting Protein Kinase 3 (RIPK3): Synthesis, Structure-Activity Relationships, and in Vivo Efficacy” (J Med Chem, 2019)
Activity calls are given as the source filed them. The rule behind the calls is not given here.

Columns and labels:
Homo sapiens = species: Homo sapiens; experiment: Selectivity ratio of Kd for human partial length RIPK1 (M1 to K305 residues) expressed in bacterial expression system to Kd for wild-type human partial length RIPK3 (M1 to Q307 residues) expressed in bacterial expression system
Mus musculus = experiment: Protection against TNFalpha/Z-VAD-fmk-induced C57BL/6J mouse model of systemic inflammatory response syndrome at 25 mg/kg, po administered via gavage 2 hrs prior to Z-VAD-fmk addition for 15 mins followed by TNFalpha stimulation for 1 hr and subsequent Z-VAD-fmk addition meaured up to 50 hrs post TNFalpha stimulation relative to control; type: functional
Procedure, shortened: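 Overnight-fasted C57BL/6 female mice, n=10 per group. Test compound was given by oral gavage 2 h before mTNF-α. z-VAD-fmk (180 µg) was injected ip, then 15 min later mTNF-α in endotoxin-free PBS was injected iv (400 µg/kg). A second z-VAD-fmk dose (70 µg) was given ip 1 h after TNF. Body temperature and survival were followed against vehicle. One-way ANOVA was used.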

[1] = target: Hepatocyte growth factor receptor (Homo sapiens) (UniProt P08581); experiment: Inhibition of wild-type human partial length MET (D1010 to S1367 residues) expressed in bacterial expression system assessed as enzyme remaining activity at 1000 nM by Kinomescan method relative to control
HT-29 = experiment: Effect on TNFalpha/smac mimetic-induced apoptosis in human HT-29 cells at 3 uM treated prior to TNFalpha/smac mimetic stimulation and measured after 20 hrs by cell-Titer Glo luminescent cell viability assay; settings: ht-29, 20 h
[2] = target: Mitogen-activated protein kinase 8 (Homo sapiens) (UniProt P45983); experiment: Inhibition of wild-type human full length JNK1 (M1 to Q384 residues) expressed in mammalian expression system assessed as enzyme remaining activity at 1000 nM by Kinomescan method relative to control
[3] = target: Dual specificity mitogen-activated protein kinase kinase 1 (Homo sapiens) (UniProt Q02750); experiment: Inhibition of wild-type human full length MEK1 (M1 to V393 residues) expressed in mammalian expression system assessed as enzyme remaining activity at 1000 nM by Kinomescan method relative to control
[4] = target: T1, Receptor-interacting serine/threonine-protein kinase 1 (Homo sapiens, UniProt Q13546); experiment: Binding affinity to wild-type human partial length RIPK1 (M1 to K305 residues) expressed in bacterial expression system at 5 uM after 1 hr by quantitative PCR based KINOMEscan assay
T1 sequence (Q13546 whole entry): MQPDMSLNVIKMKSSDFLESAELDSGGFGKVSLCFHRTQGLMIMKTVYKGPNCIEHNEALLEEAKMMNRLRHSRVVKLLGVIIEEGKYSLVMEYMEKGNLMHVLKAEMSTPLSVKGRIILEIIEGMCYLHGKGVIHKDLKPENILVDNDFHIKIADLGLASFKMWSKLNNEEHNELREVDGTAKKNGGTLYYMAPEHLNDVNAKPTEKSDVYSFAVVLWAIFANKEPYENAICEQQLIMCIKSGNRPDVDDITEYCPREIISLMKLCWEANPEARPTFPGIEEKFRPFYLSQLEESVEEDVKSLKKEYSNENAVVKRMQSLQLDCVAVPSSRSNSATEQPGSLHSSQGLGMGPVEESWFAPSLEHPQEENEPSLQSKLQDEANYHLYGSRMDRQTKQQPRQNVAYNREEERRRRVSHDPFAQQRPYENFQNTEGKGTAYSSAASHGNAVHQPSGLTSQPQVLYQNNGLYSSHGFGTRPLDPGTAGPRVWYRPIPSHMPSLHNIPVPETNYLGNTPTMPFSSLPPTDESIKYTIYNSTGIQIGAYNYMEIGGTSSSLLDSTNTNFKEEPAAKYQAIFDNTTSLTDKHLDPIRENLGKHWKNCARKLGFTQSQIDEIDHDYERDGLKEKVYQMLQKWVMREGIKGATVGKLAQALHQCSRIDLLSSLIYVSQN

[5] = target: Mixed lineage kinase domain-like protein (Homo sapiens) (UniProt Q8NB16); experiment: Inhibition of MLKL phosphorylation in TNFalpha/smac mimetic/Z-VAD-fmk stimulated human HT-29 cells at 1 uM treated prior to TNFalpha/smac mimetic/Z-VAD-fmk stimulation and measured after 2 to 4 hrs by SDS-PAGE based immunoblot assay; type: cell-based
[6] = AUC (0 to infinity) in Sprague-Dawley rat at 5 mg/kg, po by LC-tandem mass spectrometry analysis; type: ADME, organism-based; set-up: dose 5 mg/kg, time infinity, route oral; settings: in vivo
Procedure, shortened: (§1)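 Male Sprague-Dawley rats dosed once i.v. at 1 mg/kg or intragastrically at 5 mg/kg. Compound dissolved in 5% DMSO, 10% Tween 80, 75% physiological saline at 0.2 and 1 mg/mL. Blood taken at several time points, plasma spun at 4 °C, stored at -80 °C, assayed by LC/MS/MS. Parameters from individual animals by noncompartmental analysis.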

[7] = Tmax in Sprague-Dawley rat at 5 mg/kg, po by LC-tandem mass spectrometry analysis; type: ADME, organism-based; settings: in vivo
Procedure, shortened: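 Male Sprague-Dawley rats received compound iv (1 mg/kg) or intragastrically (5 mg/kg). The vehicle was 5% DMSO, 10% Tween 80 and 75% saline, at 0.2 or 1 mg/mL. Blood was sampled at several time points and centrifuged at 4 °C. Plasma was stored at -80 °C and analysed by LC/MS/MS. Parameters were derived by noncompartmental analysis of individual animal data.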

[8] = AUC (0 to infinity) in Sprague-Dawley rat at 1 mg/kg, iv by LC-tandem mass spectrometry analysis; type: ADME, organism-based; set-up: dose 1 mg/kg, time infinity, route intravenous; settings: in vivo; procedure, shortened: as §1
[9] = target: Epidermal growth factor receptor (Homo sapiens) (UniProt P00533); experiment: Inhibition of wild-type human partial length EGFR (R669 to V1011 residues) expressed in bacterial expression system assessed as enzyme remaining activity at 1000 nM by Kinomescan method relative to control
Procedure, shortened: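 KINOMEscan binding competition. […] Incubation was 1 h at room temperature with shaking, then bead wash and elution with 0.5 μM nonbiotinylated ligand for 30 min. Eluted kinase was quantified by qPCR. Compound was diluted from 40× DMSO stocks to 1000 nM final.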

[10] = target: MAP kinase-activated protein kinase 2 (Homo sapiens) (UniProt P49137); experiment: Inhibition of wild-type human partial length MAPKAPK2 (V48 to D345 residues) expressed in bacterial expression system assessed as enzyme remaining activity at 1000 nM by Kinomescan method relative to control
[11] = target: Platelet-derived growth factor receptor alpha (Homo sapiens) (UniProt P16234); experiment: Inhibition of wild-type human partial length PDGFRA (V575 to D1002 residues) expressed in mammalian expression system assessed as enzyme remaining activity at 1000 nM by Kinomescan method relative to control
[12] = target: Mitogen-activated protein kinase kinase kinase 4 (Homo sapiens) (UniProt Q9Y6R4); experiment: Inhibition of wild-type human partial length MAP3K4 (G1319 to E1608 residues) expressed in bacterial expression system assessed as enzyme remaining activity at 1000 nM by Kinomescan method relative to control
[13] = target: Cyclin-dependent kinase 3 (Homo sapiens) (UniProt Q00526); experiment: Inhibition of wild-type human full length CDK3 (M1 to H305 residues) expressed in bacterial expression system assessed as enzyme remaining activity at 1000 nM by Kinomescan method relative to control
Sequence of Cyclin-dependent kinase 3 (Homo sapiens) (Q00526 whole entry, looked up, the tested form may be a part): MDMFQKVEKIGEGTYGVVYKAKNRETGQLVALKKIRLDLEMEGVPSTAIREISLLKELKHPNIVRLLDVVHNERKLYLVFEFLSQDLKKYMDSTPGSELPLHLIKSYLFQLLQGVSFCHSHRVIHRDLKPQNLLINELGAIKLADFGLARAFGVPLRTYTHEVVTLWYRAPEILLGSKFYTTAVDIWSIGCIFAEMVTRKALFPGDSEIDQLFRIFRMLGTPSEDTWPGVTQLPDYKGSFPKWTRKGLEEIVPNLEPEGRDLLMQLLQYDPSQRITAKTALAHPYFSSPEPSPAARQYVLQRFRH

Sequence of Mixed lineage kinase domain-like protein (Homo sapiens) (Q8NB16 whole entry, the tested form may be a part): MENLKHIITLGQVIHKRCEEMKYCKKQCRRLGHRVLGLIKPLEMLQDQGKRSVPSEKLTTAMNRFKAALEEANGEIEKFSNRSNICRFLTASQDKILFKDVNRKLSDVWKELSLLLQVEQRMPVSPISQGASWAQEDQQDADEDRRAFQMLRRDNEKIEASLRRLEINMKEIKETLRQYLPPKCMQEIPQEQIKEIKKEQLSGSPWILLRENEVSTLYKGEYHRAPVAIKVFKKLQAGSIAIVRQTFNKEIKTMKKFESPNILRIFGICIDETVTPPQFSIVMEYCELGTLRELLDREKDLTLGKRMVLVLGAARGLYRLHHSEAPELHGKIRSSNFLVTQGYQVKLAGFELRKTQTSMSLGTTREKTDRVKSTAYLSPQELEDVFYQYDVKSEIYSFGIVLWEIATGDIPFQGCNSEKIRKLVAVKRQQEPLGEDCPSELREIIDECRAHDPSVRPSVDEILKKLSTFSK
Sequence of Platelet-derived growth factor receptor alpha (Homo sapiens) (P16234 whole entry, the tested form may be a part): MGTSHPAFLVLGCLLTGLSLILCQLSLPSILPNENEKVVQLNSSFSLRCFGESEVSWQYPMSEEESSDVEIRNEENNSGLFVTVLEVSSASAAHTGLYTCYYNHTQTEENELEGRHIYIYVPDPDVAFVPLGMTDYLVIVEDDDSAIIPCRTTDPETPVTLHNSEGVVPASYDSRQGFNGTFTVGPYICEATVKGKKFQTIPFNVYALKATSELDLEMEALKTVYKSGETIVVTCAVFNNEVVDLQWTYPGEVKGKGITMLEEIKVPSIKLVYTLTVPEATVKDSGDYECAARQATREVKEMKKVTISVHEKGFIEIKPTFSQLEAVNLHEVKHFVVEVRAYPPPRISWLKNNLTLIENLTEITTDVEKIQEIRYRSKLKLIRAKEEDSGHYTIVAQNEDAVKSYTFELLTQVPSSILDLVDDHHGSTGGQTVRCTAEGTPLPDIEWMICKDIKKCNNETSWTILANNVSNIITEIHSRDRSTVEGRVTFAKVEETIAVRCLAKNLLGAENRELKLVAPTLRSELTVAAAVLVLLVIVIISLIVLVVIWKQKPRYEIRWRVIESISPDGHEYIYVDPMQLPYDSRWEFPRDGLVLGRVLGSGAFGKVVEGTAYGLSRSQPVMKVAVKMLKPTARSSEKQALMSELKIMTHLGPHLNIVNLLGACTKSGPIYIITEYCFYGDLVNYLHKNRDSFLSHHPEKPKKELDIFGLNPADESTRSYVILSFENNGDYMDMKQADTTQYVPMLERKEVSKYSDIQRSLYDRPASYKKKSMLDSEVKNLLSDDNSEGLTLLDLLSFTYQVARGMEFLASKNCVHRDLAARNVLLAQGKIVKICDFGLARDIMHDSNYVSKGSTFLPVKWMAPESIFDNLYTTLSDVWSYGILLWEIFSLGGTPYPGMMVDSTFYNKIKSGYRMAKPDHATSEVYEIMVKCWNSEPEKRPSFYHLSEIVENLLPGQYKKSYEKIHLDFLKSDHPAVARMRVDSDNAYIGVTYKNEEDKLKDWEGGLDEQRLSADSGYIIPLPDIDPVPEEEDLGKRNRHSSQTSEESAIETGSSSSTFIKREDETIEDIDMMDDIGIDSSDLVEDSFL
Sequence of Mitogen-activated protein kinase kinase kinase 4 (Homo sapiens) (Q9Y6R4 whole entry, the tested form may be a part): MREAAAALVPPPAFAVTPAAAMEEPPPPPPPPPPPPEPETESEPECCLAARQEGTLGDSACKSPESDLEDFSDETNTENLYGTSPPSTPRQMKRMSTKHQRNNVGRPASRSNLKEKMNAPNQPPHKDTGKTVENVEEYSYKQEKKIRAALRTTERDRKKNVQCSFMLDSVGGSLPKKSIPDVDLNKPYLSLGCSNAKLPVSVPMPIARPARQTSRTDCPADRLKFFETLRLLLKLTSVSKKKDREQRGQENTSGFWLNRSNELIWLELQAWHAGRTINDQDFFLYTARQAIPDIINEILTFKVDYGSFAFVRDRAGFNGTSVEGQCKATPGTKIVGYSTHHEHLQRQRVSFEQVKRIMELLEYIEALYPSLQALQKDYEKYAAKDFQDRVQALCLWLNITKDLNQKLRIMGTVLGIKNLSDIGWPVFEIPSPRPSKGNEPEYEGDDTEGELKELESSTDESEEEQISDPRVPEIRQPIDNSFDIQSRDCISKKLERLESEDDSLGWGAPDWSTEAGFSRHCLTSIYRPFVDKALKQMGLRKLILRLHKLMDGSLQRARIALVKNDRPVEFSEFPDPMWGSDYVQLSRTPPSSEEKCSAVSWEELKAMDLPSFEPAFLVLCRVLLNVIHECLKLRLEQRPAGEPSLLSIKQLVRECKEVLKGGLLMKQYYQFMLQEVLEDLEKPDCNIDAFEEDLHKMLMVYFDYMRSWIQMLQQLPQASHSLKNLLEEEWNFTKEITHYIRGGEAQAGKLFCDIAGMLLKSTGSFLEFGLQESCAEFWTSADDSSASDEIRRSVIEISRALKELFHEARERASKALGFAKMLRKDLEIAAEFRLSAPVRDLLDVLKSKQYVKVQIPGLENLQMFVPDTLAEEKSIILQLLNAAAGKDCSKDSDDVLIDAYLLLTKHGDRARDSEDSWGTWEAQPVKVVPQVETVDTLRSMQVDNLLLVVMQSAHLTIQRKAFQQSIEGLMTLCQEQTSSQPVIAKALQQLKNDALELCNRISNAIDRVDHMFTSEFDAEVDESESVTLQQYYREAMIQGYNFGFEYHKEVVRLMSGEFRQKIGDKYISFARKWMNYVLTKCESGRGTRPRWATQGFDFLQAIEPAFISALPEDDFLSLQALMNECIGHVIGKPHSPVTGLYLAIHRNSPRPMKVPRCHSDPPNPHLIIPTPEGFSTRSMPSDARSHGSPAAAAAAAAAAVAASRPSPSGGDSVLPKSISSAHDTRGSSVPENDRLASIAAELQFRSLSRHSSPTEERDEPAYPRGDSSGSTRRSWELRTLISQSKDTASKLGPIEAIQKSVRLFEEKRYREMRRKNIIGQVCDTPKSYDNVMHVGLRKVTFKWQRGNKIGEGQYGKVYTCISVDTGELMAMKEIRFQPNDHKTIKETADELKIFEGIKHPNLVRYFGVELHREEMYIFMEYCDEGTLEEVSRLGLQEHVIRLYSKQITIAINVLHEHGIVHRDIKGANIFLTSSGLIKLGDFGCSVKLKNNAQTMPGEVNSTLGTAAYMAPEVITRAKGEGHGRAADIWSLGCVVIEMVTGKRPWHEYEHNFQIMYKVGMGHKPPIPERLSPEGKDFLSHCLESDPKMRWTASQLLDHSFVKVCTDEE
Sequence of MAP kinase-activated protein kinase 2 (Homo sapiens) (P49137 whole entry, looked up, the tested form may be a part): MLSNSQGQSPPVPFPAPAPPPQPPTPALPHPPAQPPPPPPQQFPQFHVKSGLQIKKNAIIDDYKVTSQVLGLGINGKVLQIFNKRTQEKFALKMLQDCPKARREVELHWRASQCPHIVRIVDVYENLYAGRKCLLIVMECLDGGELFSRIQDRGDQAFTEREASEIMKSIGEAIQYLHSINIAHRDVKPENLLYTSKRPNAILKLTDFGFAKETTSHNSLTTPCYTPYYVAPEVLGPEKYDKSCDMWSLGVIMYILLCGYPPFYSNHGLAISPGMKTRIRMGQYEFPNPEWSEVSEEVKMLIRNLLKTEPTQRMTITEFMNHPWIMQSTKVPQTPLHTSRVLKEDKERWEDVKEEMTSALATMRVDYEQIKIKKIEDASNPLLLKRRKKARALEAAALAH
Sequence of Mitogen-activated protein kinase 8 (Homo sapiens) (P45983 whole entry, the tested form may be a part): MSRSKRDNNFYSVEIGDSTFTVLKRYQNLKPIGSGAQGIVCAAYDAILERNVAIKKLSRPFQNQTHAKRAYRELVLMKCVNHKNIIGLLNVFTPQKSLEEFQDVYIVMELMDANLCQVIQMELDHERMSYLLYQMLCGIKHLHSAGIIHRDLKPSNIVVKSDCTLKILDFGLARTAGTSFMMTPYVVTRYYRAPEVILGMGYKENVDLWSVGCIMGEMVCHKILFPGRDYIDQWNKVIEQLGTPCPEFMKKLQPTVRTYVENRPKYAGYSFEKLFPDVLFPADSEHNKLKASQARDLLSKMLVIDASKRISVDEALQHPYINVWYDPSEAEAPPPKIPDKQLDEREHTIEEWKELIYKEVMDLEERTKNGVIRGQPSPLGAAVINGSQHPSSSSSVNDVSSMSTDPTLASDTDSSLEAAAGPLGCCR
Sequence of Dual specificity mitogen-activated protein kinase kinase 1 (Homo sapiens) (Q02750 whole entry, the tested form may be a part): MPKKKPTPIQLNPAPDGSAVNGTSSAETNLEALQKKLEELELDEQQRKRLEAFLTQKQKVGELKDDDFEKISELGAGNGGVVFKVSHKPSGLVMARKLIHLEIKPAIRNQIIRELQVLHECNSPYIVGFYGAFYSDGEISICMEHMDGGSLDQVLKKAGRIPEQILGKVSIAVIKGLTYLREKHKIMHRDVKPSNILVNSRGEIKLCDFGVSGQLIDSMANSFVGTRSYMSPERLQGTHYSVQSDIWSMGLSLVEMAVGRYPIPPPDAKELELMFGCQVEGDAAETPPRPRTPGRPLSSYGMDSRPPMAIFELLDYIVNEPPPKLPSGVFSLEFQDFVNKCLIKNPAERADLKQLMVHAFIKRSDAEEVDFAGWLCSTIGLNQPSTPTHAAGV

For `O=C(Nc1cccc(Br)c1)Nc1cc(Oc2ccc3nc(NC(=O)C4CC4)sc3c2)ccc1F`, the Ratio (Homo sapiens) was over 61.7, the Activity (Mus musculus) was 100% and the Activity [1] was 14%. For the same compound, the Activity (HT-29) was “Non-Toxic”, the Activity [2] was 79% and the Activity [3] was 100%. For the same compound, the Activity [4] was “Not Active”, the inhibition [5] was “Active” and the AUC(0-inf) [6] was 9320 ng·h/mL. The Tmax [7] was 8.67 h, the AUC(0-inf) [8] was 6500 ng·h/mL and the Activity [9] was 33%. The Activity [10] was 100%, the Activity [11] was 5.3% and the Activity [12] was 100%. For the same compound, the Activity [13] was 96%.
